Experimental data pooled from the literature.
Each line is one published result; the experiments were not run side by side.
ACVR2A: Activin receptor type-2A (ACVR2A, Homo sapiens, UniProt P27037)
PIP4K2A: Phosphatidylinositol 5-phosphate 4-kinase type-2 alpha (PIP4K2A, Homo sapiens, UniProt P48426)
BRD9: Bromodomain-containing protein 9 (BRD9, Homo sapiens, UniProt Q9H8M2)
Methionyl-tRNA synthetase, putative: Methionyl-tRNA synthetase, putative (Trypanosoma brucei brucei, UniProt Q38C91)
SLC10A2: Ileal sodium/bile acid cotransporter (SLC10A2, Homo sapiens, UniProt Q12908)
CDKL3: Cyclin-dependent kinase-like 3 (CDKL3, Homo sapiens, UniProt Q8IVW4)
PHIP BD2: PHIP, BD2 (Homo sapiens, UniProt Q8WWQ0)

| Compound | target | test | system | conditions | measurement | result |
| --- | --- | --- | --- | --- | --- | --- |
| O=c1oc2c(O)c(O)cc3c(=O)oc4c(O)c(O)cc1c4c23 | Histone-lysine N-methyltransferase SETD7 (SETD7, Homo sapiens, UniProt Q8WTS6) | cell-free assay |  | 10 µM | inhibition | 20% |
| Cn1c2c(c3ccc(Cl)c(Cl)c31)C(C#N)C1(CCNCC1)NC2=O (racemic) | ACVR2A | thermal stability, DSF |  | 10 µM | ΔTm | 0 °C |
| Cc1cnc(NC2CCOCC2)nc1-n1cnc(C(=O)NC(CN)c2cc(F)cc(Cl)c2)c1 (stereo not drawn) | PIP4K2A | enzyme activity, inhibitor, radiometric |  | 1 µM | remaining activity | 102% |
| NS(=O)(=O)c1ccc(Nc2nc(-c3ccc(F)cc3)c3ccccc3n2)cc1 | BRD9 | binding, competition with immobilised ligand |  | 1 µM | remaining binding | 81% |
| O=C(Cc1cc(Cl)cc(Cl)c1)N1CCCC(c2nc3cc(Cl)c(F)cc3[nH]2)C1 (stereo not drawn) | Methionyl-tRNA synthetase, putative | thermal stability, DSF |  | 100 µM | ΔTm | 7 °C |
| Cc1cc2c(cc1N1C(=O)c3cccc4c(Cl)ccc(c34)C1=O)n(C)c(=O)n2C | PHIP (Homo sapiens, UniProt Q8WWQ0) | thermal stability, DSF |  | 10 µM | ΔTm | -2.4 °C |
| Nc1nc(NC2CC2)c2ncn([C@H]3C=C[C@@H](CO)C3)c2n1 | SLC10A2 | transporter uptake, inhibitor, radiometric |  | 1 mM | inhibition | 13.1% |
| Cc1ccc(C(=O)Nc2ccc(CN3CCN(C)CC3)c(C(F)(F)F)c2)cc1C#Cc1cnc2cccnn12 | CDKL3 | enzyme activity |  | 23.5 nM | remaining activity | 26% |
| COc1cc2ncnc(Nc3ccc(F)c(Cl)c3)c2cc1OCCCN1CCOCC1 | SLC10A2 | transporter uptake, inhibitor, radiometric |  | 1 mM | inhibition | < 10% |
| Cn1c2c(c3ccc(Cl)c(Cl)c31)C(C#N)C1(CCN(C(=O)OC(C)(C)C)CC1)NC2=O (racemic) | ACVR2A | thermal stability, DSF |  | 10 µM | ΔTm | 0 °C |
| COc1cc(Cl)c(C(=O)N[C@@H](CN[C@H]2CC[C@@H](N)CC2)Cc2ccc(C#N)cc2)cc1-c1ccc(CN[C@H](C)c2ccc(C)cc2)o1 | Serine/threonine-protein kinase 35 (STK35, Homo sapiens, UniProt Q8TDR2) | enzyme activity, inhibitor |  | 1 µM | remaining activity | 98% |
| N#Cc1ccc(/C=C/CN(CC[C@H](N)C(=O)O)C[C@H]2O[C@@H](n3cnc4c(N)ncnc43)[C@H](O)[C@@H]2O)cc1 | Histone-lysine N-methyltransferase SETD2 (SETD2, Homo sapiens, UniProt Q9BYW2) | enzyme activity, inhibitor |  | 1 µM | activity vs control | 108% |
| Nc1ncnc2occ(-c3ccc(NC(=O)Nc4cc(C(F)(F)F)ccc4F)cc3)c12 | CDKL3 | cell-free assay |  | 20 µM | remaining signal | 0.8% |
| Cc1cnc(Nc2ccc(OCCN3CCCC3)cc2)nc1Nc1cccc(S(=O)(=O)NC(C)(C)C)c1 | PHIP BD2 | thermal stability, DSF |  | 10 µM | ΔTm | 0.6 °C |
| CC(C(=O)O)c1cccc(C(=O)c2ccccc2)c1 (stereo not drawn) | SLC10A2 | transporter uptake, inhibitor, radiometric |  | 1 mM | inhibition | 44% |
| Oc1ccc(-c2nc(-c3ccncc3)c(-c3ccc(F)cc3)[nH]2)cc1 | BRD9 | thermal stability, DSF |  | 10 µM | ΔTm | 0.31 °C |
| CN1CCN(c2ccc([N+](=O)[O-])cc2NC(=O)c2ccccc2)CC1 | WD repeat-containing protein 5 (WDR5, Homo sapiens, UniProt P61964) | thermal stability, DSF |  | 100 µM | ΔTm | 3.8 °C |
| O=C(Cc1cc(Cl)cc(Cl)c1)N1CCCC(c2nc3cc(F)ccc3[nH]2)C1 (stereo not drawn) | Methionyl-tRNA synthetase, putative | thermal stability, DSF |  | 100 µM | ΔTm | 8 °C |
| C[S+]([O-])c1ccc(-c2nc(-c3ccncc3)c(-c3ccc(F)cc3)[nH]2)cc1 (stereo not drawn) | PHIP BD2 | thermal stability, DSF |  | 10 µM | ΔTm | 1.14 °C |
| Cc1ccc(NC(=O)c2ccc(C)c(C(F)(F)F)c2)cc1C#Cc1nn(C2CCC(O)CC2)c2ncnc(N)c12 (stereo not drawn) | PIP4K2A | cell-free assay, inhibitor |  | 10 µM | remaining signal | 100% |
| CC(=O)N[C@H]1CSSC[C@@H](C(=O)N[C@@H](Cc2c[nH]c3ccccc23)C(N)=O)NC(=O)[C@@H](Cc2ccccc2)NC(=O)[C@H](CCCNC(=N)N)NC1=O | Melanocortin receptor 5 (MC5R, Homo sapiens, UniProt P33032) | cAMP, agonist | HEK293 | 3 min | Emax | 0% |
